Reference: paper PMC6128401 (Molecular pharmaceutics, 2017)

Key:
[1] = Stability against enzymatic degradation in human serum; type: in vitro ADME
How it was run: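 The ¹⁷⁷Lu-labelled peptide was incubated in human serum at 37°C and sampled at time points up to 24 h. Proteins were precipitated with acetonitrile (1:1.5) and centrifuged; supernatant was diluted 1:1 with water before HPLC for intact radiopeptide. Half-life came from first-order exponential decay fitting.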

[2] = target: T1, A431-CCK2R cell line expressing the human CCK2R (Homo sapiens, UniProt P32239); assay: Cell uptake; type: cell-based; conditions: A431-CCK2R cells, 2 h incubation, 0.4 nM
T1 sequence (P32239 1-447): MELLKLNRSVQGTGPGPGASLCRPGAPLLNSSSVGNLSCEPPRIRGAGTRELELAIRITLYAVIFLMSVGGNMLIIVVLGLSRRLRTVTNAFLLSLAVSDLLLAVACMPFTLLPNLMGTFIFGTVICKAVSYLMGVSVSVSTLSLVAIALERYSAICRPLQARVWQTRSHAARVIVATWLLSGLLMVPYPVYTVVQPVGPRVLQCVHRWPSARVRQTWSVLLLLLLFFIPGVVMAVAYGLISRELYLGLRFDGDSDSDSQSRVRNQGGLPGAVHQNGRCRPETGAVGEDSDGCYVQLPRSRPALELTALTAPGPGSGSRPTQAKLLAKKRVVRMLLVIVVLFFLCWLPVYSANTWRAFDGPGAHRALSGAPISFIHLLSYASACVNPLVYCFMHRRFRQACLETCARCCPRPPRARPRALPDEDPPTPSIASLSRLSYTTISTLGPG
How it was run: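 A431-CCK2R and A431-mock cells were cultured in DMEM with 10% FBS, penicillin/streptomycin/L-glutamine at 37°C, 5% CO₂. They were seeded at 1.0×10⁶ cells/well and grown 48 h to confluency. Peptides were labelled with ¹⁷⁷LuCl₃ (~50 GBq/µmol) in ascorbate buffer pH 5 with gentisic acid and L-Met, 80°C. Triplicate wells received ~100,000 cpm (0.4 nM) for 2 h. The internalized fraction was gamma-counted as % of total added.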

[3] = Biodistribution: uptake in normal organs and tissues; type: in vivo, BALB/c nude mice; conditions: 30 min p.i.
How it was run: (§1)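 Female and male BALB/c nude mice, 5-6 weeks old, carried A431-CCK2R and A431-mock xenografts in opposite flanks (2×10⁶ cells each). Tumours grew for ~14 days to ~0.2 g. Kit-prepared ¹⁷⁷Lu-peptide, 1 MBq (20 pmol; 50 GBq/µmol), was injected into the tail vein. Groups of five were killed at 30 min, 4 h, 1 d, 2 d, 3 d and 7 d; dissected tissues were gamma-counted and expressed as % IA/g.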

[4] = Medullary toxicity: white blood cell and platelet counts; type: in vivo, BALB/c nude mice
How it was run: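 Double-xenografted nude mice were dosed as in the therapy study (saline, 15 or 30 MBq i.v.), n=5. Weekly, 0.1 mL venous blood was drawn from the superficial temporal vein by lancet, up to eight samples per animal. White blood cells and platelets were counted on an automatic haematology analyser. Counts were expressed relative to basal values (week −2 = inoculation; week 0 = treatment).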

A431-mock xenografts = assay: Experimental radionuclide therapy, receptor-negative tumour growth; type: in vivo, BALB/c nude mice; conditions: for mean SGR A431-mock: single i.v. treatment
A431-CCK2R xenografts [5] = assay: Experimental radionuclide therapy, receptor-positive tumour growth; type: in vivo, BALB/c nude mice; conditions: for mean SGR A431-CCK2R: single i.v. treatment; for TVDT increase by a factor in comparison to the control group: A431-CCK2R tumours
A431-CCK2R xenografts [6] = assay: Biodistribution: uptake in receptor-positive tumour xenograft; type: in vivo, BALB/c nude mice; conditions: 30 min p.i.
How it was run: as §1

[7] = type: physicochemical
How it was run: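 Labelling used ~2 GBq ¹⁷⁷LuCl₃ in 1 mL dilute HCl, heated at 80°C for 15-25 min. Kits were stored up to 6 months; labelled product was held up to 48 h at room temperature or −20°C. Radiochemical purity was measured by RP-HPLC.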

[8] = Chemical stability in phosphate buffered saline; type: physicochemical; conditions: PBS at RT, up to/after 4 h incubation
How it was run: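 ¹⁷⁷Lu-labelled peptide (120 pmol/mL) was kept in phosphate buffered saline at room temperature. Aliquots were taken at intervals up to […] and analysed by HPLC for percentage intact radiopeptide relative to post-labelling radiochemical purity.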

[9] = Renal toxicity: creatinine and urea in serum; type: in vivo, BALB/c nude mice
How it was run: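 The same treated double-xenografted nude mice (saline, 15 or 30 MBq i.v.; n=5) gave weekly venous blood samples. Serum creatinine and urea were measured with specific kits on a semiautomatic biochemical analyser. Values were compared between treated and control groups over weeks from cell inoculation (week −2) onward.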

[10] = 15 MBq, one week after treatment
[11] = 15 MBq group, week 0 (week of treatment)
[12] = 15 MBq group, week -2 (cell inoculation)
[13] = 30 MBq group, week 0 (week of treatment)
[14] = 30 MBq group, week -2 (cell inoculation)

In the case of `CSCC[C@H](NC(=O)[C@H](Cc1c[nH]c2ccccc12)NC(=O)[C@H]1CCCCNC(=O)[C@H](NC(=O)CN2CCN(CC(=O)O)CCN(CC(=O)O)CCN(CC(=O)O)CC2)CCC(=O)N[C@@H](C)C(=O)N[C@@H](Cc2ccc(O)cc2)C(=O)N1)C(=O)N[C@@H](CC(=O)O)C(=O)N[C@@H](Cc1ccccc1)C(N)=O` [^177Lu-DOTA-cyclo-MG1, metal not drawn], the half-life [1] is reported as 30.1 h, the “internalized radioligand fraction (% of total)” value [2] is reported as 15.2±2.6% and the “kidney uptake, maximal value” [3] is reported as 1.75 % IA/g. The “reduction in PLT counts compared to the basal value” [4, 10] was 51.2-52.8%, the “reduction in WBC counts compared to the basal value” [4, 10] was 37.8-40.8% and the PLT value ([4]; 15 MBq, week 2 after treatment, reference 558-1,454) was 531±26 ×10^9/L. The “decline of PLT value compared to the basal value” ([4]; 30 MBq, after treatment) was 44.8-58.0%, the “reduction of WBC value compared to the basal value” ([4]; 30 MBq, week 1 after treatment) was 67.2-70.9% and the “PLT value below the reference values” ([4]; 30 MBq, week 1 and 2 after treatment) was 486-530 ×10^9/L. For the same compound, the “WBC value below the lower reference limit” value ([4]; 30 MBq, week 1 and 2 after treatment, reference 3.11-13.04) was 2.17-2.94 ×10^9/L, the “mean SGR A431-mock” value (A431-mock xenografts; 15 MBq group (0.6 nmol)) was 0.065±0.006 and the “mean SGR A431-mock” value (A431-mock xenografts; 30 MBq group (1.2 nmol)) was 0.051±0.006. For the same compound, the “TVDT increase by a factor in comparison to the control group” value (“TVDT increase by a factor in comparison” for short) (A431-mock xenografts; A431-mock tumours, high activity group (30 MBq)) was 1.5, the “mean SGR A431-CCK2R” value (A431-CCK2R xenografts [5]; 15 MBq group (0.6 nmol)) was 0.046±0.002 and the “mean SGR A431-CCK2R” value (A431-CCK2R xenografts [5]; 30 MBq group (1.2 nmol)) was 0.031±0.006. The “TVDT increase by a factor in comparison” value (A431-CCK2R xenografts [5]; high activity group (30 MBq)) was 2.6, the “TVDT increase by a factor in comparison” value (A431-CCK2R xenografts [5]; low activity group (15 MBq)) was 1.8 and the maximal tumour uptake (A431-CCK2R xenografts [6]) was 5.18 % IA/g. The “improvement of RCP by freezer storage” value ([7]; -20°C versus RT) was ~ 10%, the “degree of Met-oxidation” value ([7]; during storage of the kits) was 3.8-6.1% and the “mean RCP for the different time points after storage of the kits” value ([7]; kit storage up to 6 months, n=4) was 89.4±7.9%. The RCP after preparation ([7]; kit-prepared, directly after preparation) was 93.3±1.6%, the “RCP at 24 h after preparation” value ([7]; stored at RT) was 89.8±2.8% and the “RCP up to 4 h after preparation” value ([7]; stored at RT) was > 92%. The “RCP during incubation in PBS” value [8] was 86%, the “Creatinine (reference value 0.1-0.5)” value [9, 11] was 0.3 ± 0.2 mg/dL and the “Urea (reference value 17-38)” value [9, 11] was 26 ± 2 mmol/L. The “Creatinine (reference value 0.1-0.5)” value ([9]; 15 MBq group, week 1) was 0.2 ± 0.1 mg/dL, the “Urea (reference value 17-38)” value ([9]; 15 MBq group, week 1) was 32 ± 3 mmol/L and the “Creatinine (reference value 0.1-0.5)” value ([9]; 15 MBq group, week 2) was 0.3 ± 0.1 mg/dL. The “Urea (reference value 17-38)” value ([9]; 15 MBq group, week 2) was 33 ± 2 mmol/L, the “Creatinine (reference value 0.1-0.5)” value ([9]; 15 MBq group, week 3) was 0.3 ± 0.2 mg/dL and the “Creatinine (reference value 0.1-0.5)” value ([9]; 15 MBq group, week 4) was 0.5 ± 0.1 mg/dL. The “Creatinine (reference value 0.1-0.5)” value ([9]; 15 MBq group, week 5) was 0.7 mg/dL, the “Creatinine (reference value 0.1-0.5)” value ([9]; 15 MBq group, week -1) was 0.2 ± 0.1 mg/dL and the “Urea (reference value 17-38)” value ([9]; 15 MBq group, week -1) was 33 ± 4 mmol/L. For the same compound, the “Creatinine (reference value 0.1-0.5)” value [9, 12] was 0.2 ± 0.1 mg/dL, the “Urea (reference value 17-38)” value [9, 12] was 31 ± 3 mmol/L and the “urea above the upper limit of the reference value” ([9]; 15 MBq, beginning from week 3 after treatment) was 39 to 48 mmol/L. The “Creatinine (reference value 0.1-0.5)” value [9, 13] was 0.3 ± 0.2 mg/dL, the “Urea (reference value 17-38)” value [9, 13] was 32 ± 5 mmol/L and the “Creatinine (reference value 0.1-0.5)” value ([9]; 30 MBq group, week 1) was 0.3 ± 0.1 mg/dL. For the same compound, the “Urea (reference value 17-38)” value ([9]; 30 MBq group, week 1) was 29 ± 4 mmol/L, the “Creatinine (reference value 0.1-0.5)” value ([9]; 30 MBq group, week 2) was 0.2 ± 0.1 mg/dL and the “Creatinine (reference value 0.1-0.5)” value ([9]; 30 MBq group, week 3) was 0.5 ± 0.2 mg/dL. The “Creatinine (reference value 0.1-0.5)” value ([9]; 30 MBq group, week -1) was 0.2 ± 0.1 mg/dL, the “Urea (reference value 17-38)” value ([9]; 30 MBq group, week -1) was 28 ± 3 mmol/L and the “Creatinine (reference value 0.1-0.5)” value [9, 14] was 0.2 ± 0.1 mg/dL. The “Urea (reference value 17-38)” value [9, 14] was 27 ± 5 mmol/L, the “urea levels above the reference limit” value ([9]; 30 MBq, beginning from week 2 after treatment) was 39 to 52 mmol/L and the “creatinine levels above the reference limit” value ([9]; 30 MBq, beginning from week 4 after treatment) was 0.6 to 0.8 mg/dL.
